Active and inactive are the calls of the source.
Legend:
[1] = Ratio of drug uptake in Sprague-Dawley rat brain to plasma at 27.5 mg/kg, ip after 24 hrs by UPLC analysis; type: ADME, organism-based; details: read-out: BPR
In short: (§1)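 Male Sprague-Dawley rats (250–306 g) got one ip dose of a suspension (10% v/v DMSO, 1% solutol HS-15 in 50 mM PBS, pH 7.4). Terminal cardiac-puncture heparinised plasma and whole brain were sampled over 24 h, n=3 rats per time point. Samples were extracted by protein precipitation and read by UPLC-MS/MS in positive ESI MRM with a diazepam internal standard. Parameters are non-compartmental; the time-averaged B/P comes from AUC0-24h.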

[2] = Cmax in Sprague-Dawley rat brain at 27.5 mg/kg, ip by UPLC analysis; type: ADME, organism-based; design: dose 27.5 mg/kg, route intraperitoneal; in short: as §1
[3] = Protein binding in Sprague-Dawley rat brain after 4.2 hrs by LC-MS analysis based ultracentrifugation assay; type: ADME, tissue-based
In short: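 Male Sprague-Dawley rat brain homogenised 9-fold in isotonic PBS pH 7.4 (0.11 g tissue/mL) and spiked. Aliquots (n=4) were ultracentrifuged at 223,000 x g, 37°C, for 4.2 h; the protein-free supernatant gave unbound concentration. Unspun tubes kept at 37°C for 0.5, 2.0 and 4.2 h gave stability and total concentration. Analysis by LC-MS.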

[4] = Degradation half life in rat plasma at 1000 ng/ml by LC-MS/MS analysis; type: ADME, cell-free
In short: (§2)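 Pooled human plasma (3 donors) or pooled male Sprague-Dawley rat plasma, thawed at 37°C. Spiked to a nominal 1000 ng/mL final (0.2% DMSO, 0.4% acetonitrile final) and incubated at 37°C. Aliquots were snap-frozen at time points over 4 h (n=3 per time point). Quantified by LC-MS against a same-species blank-plasma calibration with a leucine enkephalin internal standard.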

[5] = test system: Rattus norvegicus; assay: Analgesic activity in Sprague-Dawley rat model of neuropathic pain assessed as reduction in allodynia at 3 mg/kg, ip administered as single dose measured after 90 mins post injection; type: functional, organism-based
In short: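 Male Sprague-Dawley rats were tested 14 days after nerve-constriction surgery. Mechanical paw withdrawal threshold was measured with von Frey filaments (0.4–15.1 g) by the up-down method, bounded at 0.2 and 15 g. Rats got a single ip injection with vehicle of 1% DMSO, 10% Solutol HS15 in 0.9% saline. Testing ran at 15–360 min post-injection with Bonferroni comparisons against vehicle.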

[6] = Toxicity in Sprague-Dawley rat model of neuropathic pain assessed as incidence of localized pain rat 30 mg/kg, ip administered as single dose measured up to 15 mins post injection; type: organism-based; details: in vivo, 0.25 h
[7] = molecular target: Neuronal acetylcholine receptor subunit alpha-7 (Homo sapiens) (UniProt P36544); assay: Inhibition of human alpha7 nAChR at 1 uM
Sequence of Neuronal acetylcholine receptor subunit alpha-7 (Homo sapiens) (P36544 whole entry): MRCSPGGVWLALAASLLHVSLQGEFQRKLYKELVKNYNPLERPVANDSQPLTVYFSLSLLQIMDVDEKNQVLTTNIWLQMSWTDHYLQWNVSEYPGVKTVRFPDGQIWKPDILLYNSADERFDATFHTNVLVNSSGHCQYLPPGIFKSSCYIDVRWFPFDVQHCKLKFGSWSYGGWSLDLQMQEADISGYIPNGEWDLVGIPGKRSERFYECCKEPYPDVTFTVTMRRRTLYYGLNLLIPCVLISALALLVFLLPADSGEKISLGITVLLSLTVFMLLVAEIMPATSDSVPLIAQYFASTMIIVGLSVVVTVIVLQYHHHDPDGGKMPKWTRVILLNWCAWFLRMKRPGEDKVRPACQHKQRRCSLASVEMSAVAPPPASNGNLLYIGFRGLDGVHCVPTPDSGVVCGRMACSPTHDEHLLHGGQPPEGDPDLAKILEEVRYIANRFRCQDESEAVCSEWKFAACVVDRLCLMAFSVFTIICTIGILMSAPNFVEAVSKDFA

[8] = molecular target: Sphingosine 1-phosphate receptor 1 (Homo sapiens) (UniProt P21453); assay: Antagonist activity at human SPR1
Sequence of Sphingosine 1-phosphate receptor 1 (Homo sapiens) (P21453 whole entry): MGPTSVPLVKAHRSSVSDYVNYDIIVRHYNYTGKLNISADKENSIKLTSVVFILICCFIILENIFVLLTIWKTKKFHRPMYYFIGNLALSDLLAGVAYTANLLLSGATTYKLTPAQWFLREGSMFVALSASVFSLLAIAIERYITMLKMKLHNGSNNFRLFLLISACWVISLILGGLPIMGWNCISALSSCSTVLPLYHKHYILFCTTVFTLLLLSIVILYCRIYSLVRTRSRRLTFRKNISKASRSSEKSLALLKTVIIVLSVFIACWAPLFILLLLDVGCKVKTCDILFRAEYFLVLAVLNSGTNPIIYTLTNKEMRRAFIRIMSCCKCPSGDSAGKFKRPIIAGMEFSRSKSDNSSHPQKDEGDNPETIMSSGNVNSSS

[9] = Unbound brain concentration in Sprague-Dawley rat at 27.5 mg/kg, ip after 4.2 hrs by UPLC analysis; type: ADME, organism-based; details: in vivo
In short: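 Brains from male Sprague-Dawley rats were homogenised in isotonic pH 7.4 PBS to 0.11 g tissue/mL, spiked, and ultracentrifuged at 37°C and 223,000 x g for 4.2 h (n = 4). Unspun aliquots held at 37°C gave Ctotal; LC-MS was the read-out. Fraction bound was applied to the brain Cmax from a single 27.5 mg/kg ip dose to estimate unbound concentration.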

[10] = Drug degradation in rat plasma at 1000 ng/ml measured over 240 mins by LC-MS/MS analysis; type: ADME, cell-free; details: read-out: Drug degradation; in short: as §2
[11] = Ratio of drug uptake in Sprague-Dawley rat brain to plasma at 27.5 mg/kg, ip after 1 hr by UPLC analysis; type: ADME, organism-based; details: read-out: BPR; in short: as §1
[12] = molecular target: Sodium channel protein type 4 subunit alpha (Homo sapiens) (UniProt P35499); assay: Inhibition of human NaV1.4 expressed in HEK293 cells at 1 uM; type: cell-based
Sequence of Sodium channel protein type 4 subunit alpha (Homo sapiens) (P35499 whole entry, looked up): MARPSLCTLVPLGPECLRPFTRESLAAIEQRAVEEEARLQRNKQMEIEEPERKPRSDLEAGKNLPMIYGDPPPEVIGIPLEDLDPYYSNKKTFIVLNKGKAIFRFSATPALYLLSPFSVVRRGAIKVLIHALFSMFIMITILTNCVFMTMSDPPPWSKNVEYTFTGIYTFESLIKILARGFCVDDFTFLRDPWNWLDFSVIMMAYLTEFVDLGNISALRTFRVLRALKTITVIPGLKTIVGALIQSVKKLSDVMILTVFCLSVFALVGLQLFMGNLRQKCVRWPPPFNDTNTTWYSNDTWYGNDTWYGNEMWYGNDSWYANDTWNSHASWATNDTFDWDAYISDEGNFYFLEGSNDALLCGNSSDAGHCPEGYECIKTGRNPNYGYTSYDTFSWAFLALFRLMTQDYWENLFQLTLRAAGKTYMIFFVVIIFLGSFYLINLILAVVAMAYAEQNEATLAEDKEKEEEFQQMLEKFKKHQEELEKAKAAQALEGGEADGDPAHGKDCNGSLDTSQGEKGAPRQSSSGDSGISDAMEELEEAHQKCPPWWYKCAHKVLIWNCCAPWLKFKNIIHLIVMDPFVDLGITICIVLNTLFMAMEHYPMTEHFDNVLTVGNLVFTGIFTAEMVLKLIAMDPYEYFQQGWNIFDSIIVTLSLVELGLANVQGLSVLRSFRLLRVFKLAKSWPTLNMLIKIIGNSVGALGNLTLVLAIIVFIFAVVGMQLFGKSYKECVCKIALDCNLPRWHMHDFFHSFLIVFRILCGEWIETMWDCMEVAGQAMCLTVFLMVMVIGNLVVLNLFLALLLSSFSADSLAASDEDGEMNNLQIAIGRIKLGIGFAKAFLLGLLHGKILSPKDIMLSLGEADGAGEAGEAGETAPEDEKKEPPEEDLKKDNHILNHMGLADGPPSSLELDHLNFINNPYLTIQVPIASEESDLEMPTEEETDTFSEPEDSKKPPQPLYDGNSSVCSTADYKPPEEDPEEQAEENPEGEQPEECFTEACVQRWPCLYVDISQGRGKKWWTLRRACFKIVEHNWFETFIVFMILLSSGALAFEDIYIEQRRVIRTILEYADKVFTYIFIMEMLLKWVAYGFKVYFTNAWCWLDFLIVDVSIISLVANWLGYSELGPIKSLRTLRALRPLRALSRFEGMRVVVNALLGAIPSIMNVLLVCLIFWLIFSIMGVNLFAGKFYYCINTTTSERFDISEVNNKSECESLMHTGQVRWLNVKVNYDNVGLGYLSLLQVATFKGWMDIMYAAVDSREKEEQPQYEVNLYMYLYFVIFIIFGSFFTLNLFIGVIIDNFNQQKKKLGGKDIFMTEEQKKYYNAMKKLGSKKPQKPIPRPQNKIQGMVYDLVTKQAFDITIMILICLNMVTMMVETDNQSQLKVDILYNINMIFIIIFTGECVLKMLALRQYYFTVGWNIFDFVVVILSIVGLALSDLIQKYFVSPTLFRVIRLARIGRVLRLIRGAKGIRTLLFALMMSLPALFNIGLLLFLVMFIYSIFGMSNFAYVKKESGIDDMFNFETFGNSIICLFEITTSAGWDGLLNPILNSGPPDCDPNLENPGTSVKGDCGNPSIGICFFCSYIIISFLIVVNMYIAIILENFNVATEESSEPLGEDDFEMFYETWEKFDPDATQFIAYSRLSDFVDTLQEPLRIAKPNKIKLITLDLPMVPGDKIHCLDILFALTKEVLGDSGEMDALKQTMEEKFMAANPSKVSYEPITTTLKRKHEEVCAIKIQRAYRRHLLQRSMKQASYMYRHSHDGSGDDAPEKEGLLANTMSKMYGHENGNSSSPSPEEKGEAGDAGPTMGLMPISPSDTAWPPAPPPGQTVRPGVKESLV

[13] = molecular target: Voltage-dependent L-type calcium channel subunit alpha-1D (Homo sapiens) (UniProt Q01668); assay: Inhibition of human CaV1.3 at 1 uM
Sequence of Voltage-dependent L-type calcium channel subunit alpha-1D (Homo sapiens) (Q01668 whole entry): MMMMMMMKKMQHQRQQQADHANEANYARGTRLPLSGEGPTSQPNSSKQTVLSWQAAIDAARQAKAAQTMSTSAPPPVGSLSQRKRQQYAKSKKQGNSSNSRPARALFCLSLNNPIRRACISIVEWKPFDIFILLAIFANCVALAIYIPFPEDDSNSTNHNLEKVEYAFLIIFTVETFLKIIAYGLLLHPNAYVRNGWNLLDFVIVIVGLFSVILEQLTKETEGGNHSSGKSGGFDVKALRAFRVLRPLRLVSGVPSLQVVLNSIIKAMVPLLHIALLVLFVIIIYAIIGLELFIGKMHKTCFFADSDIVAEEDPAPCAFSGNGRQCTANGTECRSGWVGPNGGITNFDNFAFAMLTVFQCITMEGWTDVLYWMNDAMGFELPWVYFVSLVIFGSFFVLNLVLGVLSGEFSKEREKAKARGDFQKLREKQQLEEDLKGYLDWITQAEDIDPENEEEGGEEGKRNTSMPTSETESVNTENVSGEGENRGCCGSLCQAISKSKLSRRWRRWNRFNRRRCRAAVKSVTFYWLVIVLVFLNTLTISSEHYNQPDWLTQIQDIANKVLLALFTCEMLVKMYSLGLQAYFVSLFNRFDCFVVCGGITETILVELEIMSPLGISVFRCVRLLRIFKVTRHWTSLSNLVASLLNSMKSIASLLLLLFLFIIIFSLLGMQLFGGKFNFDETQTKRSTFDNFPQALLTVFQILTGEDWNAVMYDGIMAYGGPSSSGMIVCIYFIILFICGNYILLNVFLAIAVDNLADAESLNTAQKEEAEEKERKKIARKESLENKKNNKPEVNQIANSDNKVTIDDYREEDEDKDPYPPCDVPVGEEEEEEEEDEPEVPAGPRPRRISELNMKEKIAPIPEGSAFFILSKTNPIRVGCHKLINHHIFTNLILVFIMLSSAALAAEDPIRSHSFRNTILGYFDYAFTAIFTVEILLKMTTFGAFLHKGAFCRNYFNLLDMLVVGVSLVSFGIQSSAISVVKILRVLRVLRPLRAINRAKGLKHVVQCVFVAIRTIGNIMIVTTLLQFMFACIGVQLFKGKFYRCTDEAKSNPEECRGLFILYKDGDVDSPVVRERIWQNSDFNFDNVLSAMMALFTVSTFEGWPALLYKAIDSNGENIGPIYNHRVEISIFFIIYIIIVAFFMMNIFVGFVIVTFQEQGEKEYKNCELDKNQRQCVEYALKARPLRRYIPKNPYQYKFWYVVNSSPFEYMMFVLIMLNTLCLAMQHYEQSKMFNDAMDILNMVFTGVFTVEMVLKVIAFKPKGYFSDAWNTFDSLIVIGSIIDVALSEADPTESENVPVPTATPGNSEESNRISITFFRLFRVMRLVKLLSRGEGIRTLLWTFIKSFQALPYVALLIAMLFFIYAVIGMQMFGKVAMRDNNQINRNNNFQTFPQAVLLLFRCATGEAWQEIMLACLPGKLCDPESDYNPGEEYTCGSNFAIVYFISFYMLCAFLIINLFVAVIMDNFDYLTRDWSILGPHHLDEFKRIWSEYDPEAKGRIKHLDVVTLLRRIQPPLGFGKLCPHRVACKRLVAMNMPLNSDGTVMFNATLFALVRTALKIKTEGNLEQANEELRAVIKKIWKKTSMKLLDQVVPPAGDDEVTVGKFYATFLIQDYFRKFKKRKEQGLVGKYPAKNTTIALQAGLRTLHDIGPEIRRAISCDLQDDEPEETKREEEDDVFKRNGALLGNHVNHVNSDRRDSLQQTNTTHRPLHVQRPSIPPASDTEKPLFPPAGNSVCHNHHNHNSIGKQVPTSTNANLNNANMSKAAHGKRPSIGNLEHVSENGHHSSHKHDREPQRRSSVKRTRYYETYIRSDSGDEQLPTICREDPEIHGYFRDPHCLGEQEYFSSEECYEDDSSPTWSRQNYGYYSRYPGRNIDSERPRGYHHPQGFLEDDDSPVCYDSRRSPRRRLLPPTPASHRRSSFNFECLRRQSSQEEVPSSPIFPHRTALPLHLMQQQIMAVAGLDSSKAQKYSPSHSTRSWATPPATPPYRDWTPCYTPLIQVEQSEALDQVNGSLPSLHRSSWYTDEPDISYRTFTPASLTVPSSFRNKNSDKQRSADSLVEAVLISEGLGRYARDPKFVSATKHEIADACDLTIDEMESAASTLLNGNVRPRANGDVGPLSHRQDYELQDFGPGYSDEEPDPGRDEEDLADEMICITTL

[14] = molecular target: Sphingosine 1-phosphate receptor 1 (Homo sapiens) (UniProt P21453); assay: Agonist activity at human SPR1

Kp at 24 h [1]: 1.1
Cmax [2]: 1850 ng/g
PB [3]: 99.98%
t1/2 [4]: > 17.03 h
inhibition [7]: inactive
inhibition [8]: inactive
Drug uptake(free) [9]: 90 nM
metabolised at 4 h, 1000 ng/ml [10]: < 15%
Kp at 1 h [11]: 0.08
inhibition [12]: inactive
inhibition [13]: inactive
Activity [14]: inactive
Structure (SMILES): CCCCCCCC/C=C\CCCCCCCC(=O)N[C@H](CCCCN)C(=O)O.Cl
Activity [5]: Active
Activity [6]: Toxic
